In ChEMBL document CHEMBL4017460, “A Tobramycin Vector Enhances Synergy and Efficacy of Efflux Pump Inhibitors against Multidrug-Resistant Gram-Negative Bacteria” (J Med Chem, 2017):
In brackets after ≈: the same amount, converted by molar mass. Activity calls are given as the source filed them. No cut-off for these calls is given here.

Experiments:
Pseudomonas aeruginosa [1] = assay: Antibacterial activity against Pseudomonas aeruginosa isolate P260-97103 after 18 to 24 hrs by microbroth dilution assay; assay type: functional
How it was run: (§1)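 Checkerboard in MHB: antibiotic 2-fold diluted along one axis, test agent 2-fold diluted along the other. Overnight culture standardized to 0.5 McFarland in saline, diluted 1:50 in MHB, added to wells, incubated 37 °C for 18 h. MIC is the lowest concentration with no growth. FIC = MIC in combination / MIC alone; FIC index = sum of both FICs.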

Pseudomonas aeruginosa [2] = assay: Potentiation of minocycline-induced antibacterial activity against mexAB-oprM/mexCD-oprJ/mexEF-oprN/mexXY/mexJK/opmH deficient Pseudomonas aeruginosa PAO750 after 18 to 24 hrs by microbroth dilution assay; assay type: functional
[3] = test system: Pseudomonas aeruginosa PAO1; assay: Inhibition of RND efflux pump in Pseudomonas aeruginosa PAO1 assessed as potentiation of trimethoprim-induced antibacterial activity […] by microbroth dilution assay
Pseudomonas aeruginosa [4] = assay: Antibacterial activity against colistin-resistant Pseudomonas aeruginosa isolate 91433 after 18 to 24 hrs by microbroth dilution assay; assay type: functional
How it was run: as §1, with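 “broth microdilution:” for “in MHB:”, “adjuvant” for “test agent”, “wells,” for “wells, incubated”, “FICI” for “FIC index”, “the two FICs; FICI ≤0.5 is synergy.” for “both FICs.”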

Pseudomonas aeruginosa [5] = assay: Inhibition of RND efflux pump in Pseudomonas aeruginosa isolate P262-104354 assessed as potentiation of minocycline-induced antibacterial activity by measuring fold reduction in minocycline MIC at 0.25 times antibacterial MIC after 18 to 24 hrs by microbroth dilution assay
How it was run: as §1, with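 “broth microdilution:” for “in MHB:”, “adjuvant” for “test agent”, “wells,” for “wells, incubated”, “FICI” for “FIC index”, “the two FICs; FICI ≤0.5 is synergy.” for “both FICs.”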

Klebsiella pneumoniae = assay: Inhibition of RND efflux pump in Klebsiella pneumoniae isolate 116381 assessed as potentiation of minocycline-induced antibacterial activity by measuring fold reduction in minocycline MIC at 8 ug/ml after 18 to 24 hrs by microbroth dilution assay
How it was run: (§2)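 Absolute minocycline MIC taken from checkerboard broth dilution with a fixed 8 μg/mL adjuvant. Inoculum was a 0.5 McFarland saline suspension diluted 1:50 in MHB, incubated 37 °C for 18 h. MIC is the lowest concentration with no growth.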

[6] = test system: Pseudomonas aeruginosa PAO1; assay: Inhibition of RND efflux pump in Pseudomonas aeruginosa PAO1 assessed as potentiation of vancomycin-induced antibacterial activity […] by microbroth dilution assay
Pseudomonas aeruginosa [7] = assay: Inhibition of RND efflux pump in Pseudomonas aeruginosa isolate 101885 assessed as potentiation of minocycline-induced antibacterial activity by measuring fold reduction in minocycline MIC at 8 ug/ml after 18 to 24 hrs by microbroth dilution assay
How it was run: as §1, with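 “broth microdilution:” for “in MHB:”, “adjuvant” for “test agent”, “wells,” for “wells, incubated”, “FICI” for “FIC index”, “the two FICs; FICI ≤0.5 is synergy.” for “both FICs.”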

Pseudomonas aeruginosa [8] = assay: Potentiation of rifampicin-induced antibacterial activity against Pseudomonas aeruginosa PAO1 […] by microbroth dilution assay; assay type: functional
Pseudomonas aeruginosa [9] = assay: Antibacterial activity against Pseudomonas aeruginosa PAO1 after 18 to 24 hrs by microbroth dilution assay; assay type: functional; how it was run: as §1
Pseudomonas aeruginosa [10] = assay: Inhibition of RND efflux pump in Pseudomonas aeruginosa isolate P259-96918 assessed as potentiation of minocycline-induced antibacterial activity by measuring fold reduction in minocycline MIC at 8 ug/ml after 18 to 24 hrs by microbroth dilution assay
How it was run: as §1, with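 “broth microdilution:” for “in MHB:”, “adjuvant” for “test agent”, “wells,” for “wells, incubated”, “FICI” for “FIC index”, “the two FICs; FICI ≤0.5 is synergy.” for “both FICs.”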

Pseudomonas aeruginosa [11] = assay: Inhibition of RND efflux pump in Pseudomonas aeruginosa isolate P262-101856 assessed as potentiation of minocycline-induced antibacterial activity by measuring minocycline MIC at 8 ug/ml after 18 to 24 hrs by microbroth dilution assay (reference value: 128 to 256 ug/ml); how it was run: as §2
Pseudomonas aeruginosa [12] = assay: Antibacterial activity against Pseudomonas aeruginosa isolate 101885 after 18 to 24 hrs by microbroth dilution assay; assay type: functional
How it was run: as §1, with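 “broth microdilution:” for “in MHB:”, “adjuvant” for “test agent”, “wells,” for “wells, incubated”, “FICI” for “FIC index”, “the two FICs; FICI ≤0.5 is synergy.” for “both FICs.”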

Pseudomonas aeruginosa [13] = assay: Inhibition of RND efflux pump in colistin-resistant Pseudomonas aeruginosa isolate 101243 assessed as potentiation of minocycline-induced antibacterial activity at 8 ug/ml after 18 to 24 hrs by checker board assay
How it was run: as §1, with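 “broth microdilution:” for “in MHB:”, “adjuvant” for “test agent”, “wells,” for “wells, incubated”, “FICI” for “FIC index”, “the two FICs; FICI ≤0.5 is synergy.” for “both FICs.”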

[14] = test system: Pseudomonas aeruginosa PAO1; assay: Inhibition of RND efflux pump in Pseudomonas aeruginosa PAO1 assessed as potentiation of minocycline-induced antibacterial activity at 8 ug/ml after 18 to 24 hrs by checker board assay; how it was run: as §1
Pseudomonas aeruginosa [15] = assay: Inhibition of RND efflux pump in Pseudomonas aeruginosa isolate 100036 assessed as potentiation of minocycline-induced antibacterial activity at 8 ug/ml after 18 to 24 hrs by checker board assay; how it was run: as §1
Pseudomonas aeruginosa [16] = assay: Inhibition of RND efflux pump in Pseudomonas aeruginosa isolate 100036 assessed as potentiation of minocycline-induced antibacterial activity by measuring minocycline MIC at 8 ug/ml after 18 to 24 hrs by microbroth dilution assay (reference value: 64 ug/ml)
How it was run: as §1, with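 “broth microdilution:” for “in MHB:”, “adjuvant” for “test agent”, “wells,” for “wells, incubated”, “FICI” for “FIC index”, “the two FICs; FICI ≤0.5 is synergy.” for “both FICs.”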

[17] = test system: Pseudomonas aeruginosa PAO1; assay: Inhibition of RND efflux pump in Pseudomonas aeruginosa PAO1 assessed as potentiation of minocycline-induced antibacterial activity by measuring minocycline MIC at 8 ug/ml after 18 to 24 hrs by microbroth dilution assay (reference value: 8 ug/ml); how it was run: as §2
Pseudomonas aeruginosa [18] = assay: Inhibition of RND efflux pump in colistin-resistant Pseudomonas aeruginosa isolate 101243 assessed as potentiation of minocycline-induced antibacterial activity by measuring fold reduction in minocycline MIC at 8 ug/ml after 18 to 24 hrs by microbroth dilution assay
How it was run: as §1, with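 “broth microdilution:” for “in MHB:”, “adjuvant” for “test agent”, “wells,” for “wells, incubated”, “FICI” for “FIC index”, “the two FICs; FICI ≤0.5 is synergy.” for “both FICs.”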

Pseudomonas aeruginosa [19] = assay: Inhibition of RND efflux pump in Pseudomonas aeruginosa isolate P262-104354 assessed as potentiation of minocycline-induced antibacterial activity by measuring fold reduction in minocycline MIC at 8 ug/ml after 18 to 24 hrs by microbroth dilution assay
How it was run: as §1, with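 “broth microdilution:” for “in MHB:”, “adjuvant” for “test agent”, “wells,” for “wells, incubated”, “FICI” for “FIC index”, “the two FICs; FICI ≤0.5 is synergy.” for “both FICs.”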

[20] = test system: Pseudomonas aeruginosa PAO1; assay: Inhibition of RND efflux pump in Pseudomonas aeruginosa PAO1 assessed as potentiation of novobiocin-induced antibacterial activity […] by microbroth dilution assay
Pseudomonas aeruginosa [21] = assay: Antibacterial activity against Pseudomonas aeruginosa isolate P262-101856 after 18 to 24 hrs by microbroth dilution assay; assay type: functional
How it was run: as §1, with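 “broth microdilution:” for “in MHB:”, “adjuvant” for “test agent”, “wells,” for “wells, incubated”, “FICI” for “FIC index”, “the two FICs; FICI ≤0.5 is synergy.” for “both FICs.”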

Pseudomonas aeruginosa [22] = assay: Inhibition of RND efflux pump in Pseudomonas aeruginosa isolate 100036 assessed as potentiation of minocycline-induced antibacterial activity by measuring fold reduction in minocycline MIC at 8 ug/ml after 18 to 24 hrs by microbroth dilution assay
How it was run: as §1, with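 “broth microdilution:” for “in MHB:”, “adjuvant” for “test agent”, “wells,” for “wells, incubated”, “FICI” for “FIC index”, “the two FICs; FICI ≤0.5 is synergy.” for “both FICs.”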

[23] = test system: Pseudomonas aeruginosa PAO1; assay: Inhibition of RND efflux pump in Pseudomonas aeruginosa PAO1 assessed as increase in tetracycline uptake measured at 1 min interval for 30 mins by fluorescence assay
How it was run: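 Tetracycline uptake assay in P. aeruginosa PAO1: enhancement of tetracycline fluorescence as it enters cells, monitored with compound present at several concentrations.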

[24] = test system: Pseudomonas aeruginosa PAO1; assay: Inhibition of RND efflux pump in Pseudomonas aeruginosa PAO1 assessed as potentiation of tigecycline-induced antibacterial activity by measuring fold reduction in tigecycline MIC at 8 ug/ml after 18 to 24 hrs by microbroth dilution assay relative to tigecycline alone
How it was run: as §1, with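 “broth microdilution:” for “in MHB:”, “adjuvant” for “test agent”, “wells,” for “wells, incubated”, “FICI” for “FIC index”, “the two FICs; FICI ≤0.5 is synergy.” for “both FICs.”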

[25] = test system: Pseudomonas aeruginosa PAO1; assay: Inhibition of RND efflux pump in Pseudomonas aeruginosa PAO1 assessed as potentiation of tobramycin-induced antibacterial activity after 18 to 24 hrs by checker board assay; how it was run: as §1
[26] = test system: Pseudomonas aeruginosa PAO1; assay: Inhibition of RND efflux pump in Pseudomonas aeruginosa PAO1 assessed as potentiation of doxycycline-induced antibacterial activity by measuring fold reduction in doxycycline MIC at 8 ug/ml after 18 to 24 hrs by microbroth dilution assay relative to doxycycline alone
How it was run: as §1, with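 “broth microdilution:” for “in MHB:”, “adjuvant” for “test agent”, “wells,” for “wells, incubated”, “FICI” for “FIC index”, “the two FICs; FICI ≤0.5 is synergy.” for “both FICs.”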

NC[C@H]1C[C@H](C(=O)N[C@H](CCc2ccccc2)C(=O)Nc2ccc3ccccc3c2)N(CCCCCCCCCCCCO[C@@H]2[C@@H](O[C@H]3O[C@H](CO)[C@@H](O)[C@H](N)[C@H]3O)[C@H](N)C[C@H](N)[C@H]2O[C@H]2O[C@H](CN)[C@@H](O)C[C@H]2N)C1
MIC (Pseudomonas aeruginosa [1]): 4 µg/mL (≈ 3.76 µM)
Activity (Pseudomonas aeruginosa [2]): inactive
fractional inhibitory concentration index (FICI) [3]: < 0.1
MIC (Pseudomonas aeruginosa [4]): 8 µg/mL (≈ 7.52 µM)
fold change (FC) (Pseudomonas aeruginosa [5]): 8 to 256
fold change (FC) (Klebsiella pneumoniae): 4 to 256
fractional inhibitory concentration index (FICI) [6]: < 0.15
fold change (FC) (Pseudomonas aeruginosa [7]): 8 to 256
fractional inhibitory concentration index (FICI) (Pseudomonas aeruginosa [8]): <0.05
MIC (Pseudomonas aeruginosa [9]): 32 µg/mL (≈ 30.1 µM)
fold change (FC) (Pseudomonas aeruginosa [10]): 8 to 256
MIC (Pseudomonas aeruginosa [11]): < 1 µg/mL
MIC (Pseudomonas aeruginosa [12]): 16 µg/mL (≈ 15 µM)
fractional inhibitory concentration index (FICI) (Pseudomonas aeruginosa [13]): 0.19
fractional inhibitory concentration index (FICI) [14]: 0.09
fractional inhibitory concentration index (FICI) (Pseudomonas aeruginosa [15]): 0.06
MIC (Pseudomonas aeruginosa [16]): < 0.25 µg/mL
MIC [17]: 0.12 µg/mL
fold change (FC) (Pseudomonas aeruginosa [18]): 8 to 256
fold change (FC) (Pseudomonas aeruginosa [19]): 8 to 256
fractional inhibitory concentration index (FICI) [20]: < 0.1
MIC (Pseudomonas aeruginosa [21]): 32 µg/mL (≈ 30.1 µM)
fold change (FC) (Pseudomonas aeruginosa [22]): 8 to 256
inhibition [23]: Dose-dependent effect
fold change (FC) [24]: 8 to 64
fractional inhibitory concentration index (FICI) [25]: > 1.5
fold change (FC) [26]: 8 to 64
